From ChEMBL document CHEMBL2346587, “Design, synthesis, and evaluation of a water-soluble antofine analogue with high antiproliferative and antitumor activity” (Bioorg Med Chem, 2013)
Active and inactive are the calls of the source. No cut-off for these calls is given here.

Key:
HCT-116 = experiment: Cytotoxicity against human HCT116 cells after 72 hrs by SRB assay; format: functional, cell-based; settings: HCT-116, 72 h
Procedure, shortened: (§1)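 SRB growth assay: 5 × 10^3 cells/well exposed to a concentration series for 72 h; fixed in 10% TCA 30 min at 4 °C, stained with 0.4% SRB in 1% acetic acid 30 min, dye dissolved in 10 mM Tris pH 10.0, absorbance at 515 nm. Viability relative to vehicle control; IC50 by non-linear regression; at least three experiments. A549-Pa is a paclitaxel-resistant A549 subline.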

A549 [1] = experiment: Cell cycle arrest in human A549 cells assessed as accumulation at S phase at 200 nM after 24 hrs by flow cytometry (reference value: 13.38 %); format: functional
A549 [2] = experiment: Cell cycle arrest in human A549 cells assessed as accumulation at G2/M phase at 50 nM after 24 hrs by flow cytometry (reference value: 22.84 %); format: functional
A549 [3] = experiment: Inhibition of AKT/mTOR signaling in human A549 cells assessed as inhibition of 4E-BP1 phosphorylation at 50 to 400 nM after 24 hrs by Western blot analysis; format: cell-based
Procedure, shortened: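 A549 cells plated at 3 × 10^5 per 60 mm dish, grown 24 h, then exposed to a concentration series for 24 h. Lysed in boiling SDS sample buffer with NaF and orthovanadate; protein by BCA; 25–50 µg run on 8–15% SDS-PAGE, transferred to PVDF, blocked in 5% milk/PBST, primary antibodies overnight at 4 °C, secondary 1–2 h, ECL detection.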

A549 [4] = experiment: Cell cycle arrest in human A549 cells assessed as accumulation at G2/M phase at 200 nM after 24 hrs by flow cytometry (reference value: 22.84 %); format: functional
SNU-638 = experiment: Cytotoxicity against human SNU638 cells after 72 hrs by SRB assay; format: functional, cell-based; settings: SNU-638, 72 h; procedure, shortened: as §1
[5] = Inhibition of Wnt signaling in human A549 cells assessed as inhibition of […] expression after 24 hrs by Western blot analysis; format: cell-based
Procedure, shortened: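 A549 cells were seeded at 3 × 10^5 per 60 mm dish, grown 24 h, then given graded compound concentrations for 24 h. Lysis was in boiling SDS buffer, with BCA protein assay. 25–50 µg per lane was run on 8–15% SDS-PAGE and blotted to PVDF. Primary antibodies (1:1000–1:2000) went on overnight at 4 °C, then secondary and ECL read-out.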

A549 [6] = experiment: Antitumor activity against human A549 cells xenografted in athymic nu/nu BALB/c mouse assessed as inhibition of tumor growth at 10 mg/kg, ip administered 35 days post-implantation 3 times a week relative to control; format: functional; settings: 840 h, route intraperitoneal, read-out: TGI
Procedure, shortened: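 Female athymic BALB/c nu/nu mice, six weeks old; 2 × 10^6 A549 or A549-Pa cells in 0.1 mL RPMI injected s.c. into right flank on day 0. Dosing began at 95–100 mm3 tumour volume: drug in 1% cremophore in PBS given i.p. three times weekly; controls got vehicle; five mice/group. Tumour volume tracked every 3–5 days; tumours excised and weighed at end; sections immunostained for Ki-67.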

[7] = target: ATP-dependent translocase ABCB1 (Homo sapiens, UniProt P08183); experiment: Inhibition of P-gp activity in human paclitaxel-resistant A549 cells potentiation of 10 uM paclitaxel-induced cytotoxicity at 0.2 uM by SRB assay; format: cell-based; settings: a549, 0.2 µM
ATP-dependent translocase ABCB1, sequence (P08183 whole entry): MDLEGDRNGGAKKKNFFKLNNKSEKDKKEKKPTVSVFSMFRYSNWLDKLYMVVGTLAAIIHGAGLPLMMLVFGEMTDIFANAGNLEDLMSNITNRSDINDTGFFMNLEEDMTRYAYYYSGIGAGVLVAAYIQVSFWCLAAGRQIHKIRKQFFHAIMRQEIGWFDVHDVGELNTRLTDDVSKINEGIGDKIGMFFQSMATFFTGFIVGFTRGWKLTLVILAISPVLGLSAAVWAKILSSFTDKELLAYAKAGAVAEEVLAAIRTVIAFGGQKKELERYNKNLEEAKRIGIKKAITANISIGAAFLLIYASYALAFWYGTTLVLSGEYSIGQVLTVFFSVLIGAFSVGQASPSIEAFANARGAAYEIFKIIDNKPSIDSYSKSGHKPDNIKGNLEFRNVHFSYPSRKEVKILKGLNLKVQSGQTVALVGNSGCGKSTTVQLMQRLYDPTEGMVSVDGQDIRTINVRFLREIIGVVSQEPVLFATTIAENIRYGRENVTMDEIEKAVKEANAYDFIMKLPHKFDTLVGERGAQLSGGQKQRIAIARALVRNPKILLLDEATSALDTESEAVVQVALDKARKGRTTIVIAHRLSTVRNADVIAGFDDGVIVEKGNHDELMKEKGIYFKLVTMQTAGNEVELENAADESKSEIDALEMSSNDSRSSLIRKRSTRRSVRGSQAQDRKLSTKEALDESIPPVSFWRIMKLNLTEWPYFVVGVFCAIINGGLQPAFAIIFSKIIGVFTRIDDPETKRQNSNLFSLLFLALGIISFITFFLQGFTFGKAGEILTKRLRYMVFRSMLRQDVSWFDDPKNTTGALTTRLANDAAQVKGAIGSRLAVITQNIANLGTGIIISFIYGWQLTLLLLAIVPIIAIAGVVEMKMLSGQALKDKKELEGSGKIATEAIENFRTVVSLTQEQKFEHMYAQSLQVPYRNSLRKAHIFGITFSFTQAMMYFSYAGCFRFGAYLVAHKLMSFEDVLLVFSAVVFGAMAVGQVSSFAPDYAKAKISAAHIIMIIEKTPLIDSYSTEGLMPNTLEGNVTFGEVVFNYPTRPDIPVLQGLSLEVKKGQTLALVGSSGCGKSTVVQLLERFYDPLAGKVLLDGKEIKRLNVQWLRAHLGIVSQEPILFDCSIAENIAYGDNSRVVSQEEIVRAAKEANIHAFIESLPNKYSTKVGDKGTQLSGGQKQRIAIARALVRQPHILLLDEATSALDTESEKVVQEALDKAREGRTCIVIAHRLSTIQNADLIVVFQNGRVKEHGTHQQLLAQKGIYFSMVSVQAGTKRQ
Procedure, shortened: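 A549-Pa cells plated at 5 × 10^4 cells/well and co-treated for 48 h with the compound (0–200 nM) plus paclitaxel or gefitinib; growth inhibition by SRB assay. Combination index computed at the 50% inhibition level as CI = D1/(Dx)1 + D2/(Dx)2, comparing combined versus single-agent concentrations.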

COc1ccc2c3c(c4cc(OC)c(OC)cc4c2c1)C[C@@]1(CO)CCCN1C3
IC50 (HCT-116): 60 nM | Activity (A549 [1]): 10.94% | Activity (A549 [2]): 20.71% | inhibition (A549 [3]): Active | Activity (A549 [4]): 18.33% | IC50 (SNU-638): 80 nM | inhibition [5]: Dose-dependent effect | inhibition in vivo at 10 mg/kg (A549 [6]): 60.7% | fractional inhibitory concentration index (FICI) [7]: 0.413
